Assay results reported in ChEMBL document CHEMBL4513216, “Probing the Open Global Health Chemical Diversity Library for Multistage-Active Starting Points for Next-Generation Antimalarials” (ACS Infect Dis, 2020).

Experiment: Toxicity liver stage against HepG2, at 10uM
Assay type: cell-based
Set-up: test concentration 10 uM, cell line HepG2-A16-CD81EGFP
Conditions: human, HepG2-A16-CD81EGFP cells; read-out: INHIBITION
Outline: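 Uninfected HepG2-A16-CD81EGFP cells, 3 × 10^3 per well, 1536-well, plated on prespotted compound at 10 μM final, parasite-free screening media added to match infected plates; puromycin 10 μM positive, DMSO 0.5% negative; run in parallel with 48 h PbLuc assay at 37 °C, 5% CO2; viability by CellTiter-Glo luminescence, normalized to controls.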

Structure (SMILES) | cytotoxicity at 10 µM [%]
CN(C)CCCC(=O)N1C[C@@H]2CC[C@H]1CN(Cc1ccccc1)C2 | -5.39
CNc1nc(CNC(=O)Nc2cccc(C)c2Cl)cs1 | -9.04
CN(C)c1nc2n(c(=O)n1)CCN2C(=O)Nc1ccc(Cl)cc1 | 6.36
CC1N(CC2CC2)C(=O)COC12CCN(C(=O)c1ccno1)CC2 (centres undefined) | 0.104
CN(C)S(=O)(=O)c1ccc2c(c1)N(Cc1ccccn1)CCC2 | 0.645
CCn1cc(CN2CCCN(C(=O)C3=NN(C)C(=O)CC3)CC2)cn1 | 3.54
COCCNS(=O)(=O)c1c(C)sc2ccccc12 | 1.11
COCCn1c2c(ccc1=O)CCN(C(=O)Cc1ccsc1)CC2 | 2.22
OCCOCc1n[nH]c2c1CN(Cc1cccs1)C2 | 6.65
Cc1ccc(OCC(C)NS(=O)(=O)Cc2ccon2)cc1 (centres undefined) | -4.84
CCN1CC2(CC1=O)CN(C(C)=O)CCN(C(=O)c1ccco1)C2 (centres undefined) | -8.92
O=C(CCc1ncc(-c2ccc(F)cc2)o1)NCCN1CCOCC1 | 10.6
O=C(Nc1cccnc1)[C@H]1C[C@@H]2CCN(Cc3nccs3)C[C@@H]2O1 | -68.2
Cn1cc(CN2CCCC(CCc3ccc(F)cc3F)C2)cn1 (centres undefined) | -10.4
CN(Cc1cc(Br)cn1C)C(=O)c1ccon1 | -3.33
CC(=O)Nc1nc(C(=O)N2CCCC2c2noc(C3CC3)n2)cs1 (centres undefined) | -10.5
CC(C)(C)c1nc(CN2CCCC(c3noc(C4CC4)n3)C2)no1 (centres undefined) | -14.4
CC(C)(C)c1cn2c(n1)C(CNCc1ccccn1)CCC2 (centres undefined) | -9.5
Cc1cc(CN2CCN(C(=O)c3ccc(=O)n(C)c3)CC2)no1 | -8.07
c1ccn2c(C3CCCN3Cc3nc(C4CC4)no3)nnc2c1 (centres undefined) | -2.59
Cc1cccc(OCCNC(=O)C(C)S(=O)(=O)C2CCCC2)c1 (centres undefined) | 6.72
O=C(NCC1CCCO1)c1csc(Cc2ccccc2)n1 (centres undefined) | -110
COc1cc2c(cc1-c1nc3c(cnn3C)[nH]1)OCO2 | -8.9

Structure (SMILES) | cytotoxicity at 10 µM [%]
Cc1nnc(SC2CCN(c3sccc3C#N)C2=O)[nH]1 (centres undefined) | 7.25
Cc1cc(Cn2cncc(Br)c2=O)on1 | 15.2
Cc1cc(S(=O)(=O)N2CCCN3CCCC3C2)ccc1F (centres undefined) | 17
Cc1ccsc1CN1C[C@@H]2CN(Cc3cccnc3)CCO[C@@H]2C1 | 8
NCC(=O)N1CCC2(CC1)CN(C(=O)Cc1ccc(Cl)cc1)CCO2 | 5.56
CS(=O)(=O)N1CCC(Oc2ccc(C(=O)N3CCSCC3)cc2Cl)CC1 | 16.2
Cc1ccc(F)cc1S(=O)(=O)N1C[C@@H](C)[C@@](C)(O)C1 | -0.784
Cc1cc(CCC(=O)N2CC[C@H](O)C2)ccc1Br | 2.35
COC[C@H]1CCCN1c1nccc(-c2cnn(-c3ccccc3C)c2)n1 | 8.63
CO[C@@H]1CCN(c2ncc(F)cn2)[C@H]1Cc1cnn(C)c1 | -2.63
Cc1cn(Cc2ccc(F)c(F)c2)nc1N | -13.5
CC(C)CC1SCC(=O)Nc2c1cnn2-c1ccccc1F (centres undefined) | -8.62
CN1CCOCC2(CCN(Cc3ccc[nH]3)CC2)C1 | 0.442
CCn1cc(CNC(=O)C2CCCC2)cn1 | 9.18
Cc1nccn1-c1ccc(CNS(=O)(=O)N2CCC(C)CC2)cn1 | 1.28
CCCc1nnc(N2CCN(Cc3ccccc3OC)CC2)o1 | -12
Cn1ccnc1SCCNC1CCN(c2nc3ccccc3s2)CC1 | 2.05
Cn1ccnc1-c1cccc(NC(=O)NCCCO)c1 | -6.77
CC(C)c1nnc2n1CCN(CC(=O)N1CCc3ccccc3C1)C2 | -5.92
COc1ncccc1CN1C[C@@H]2COC[C@]2(COc2cccnc2)C1 | -0.182
CC(=O)N1CC(c2ccnc(Nc3ccc(C)cn3)n2)C1 | -31.1
COc1ccc(Oc2ncccc2C(F)(F)F)cc1CN1CCCC1 | 4.22
Cc1nccn1C1CCCN(C(=O)CCc2nc(C(C)C)no2)C1 (centres undefined) | -6.27

Structure (SMILES) | cytotoxicity at 10 µM [%]
CCS(=O)(=O)N1CCC2(CC1)CN(Cc1ccccn1)C(=O)CO2 | 3.01
CC(NC(=O)Nc1ccc(F)c(F)c1)c1nc[nH]n1 (centres undefined) | 0.185
CN(Cc1ccc([S+](C)[O-])cc1)c1ccc(C(F)(F)F)cn1 (centres undefined) | -1.32
CN(C)C(CNCc1nc(-c2ccsc2)no1)c1cccs1 (centres undefined) | 16.3
O=C(Cc1ccc(F)cc1)NCCNCC1CNc2ccnn2C1 (centres undefined) | -3.47
COc1cccc(CNCc2c(C)nn(C)c2N(C)C)c1 | -2.51
N#Cc1ncn(CCC(=O)Nc2cccc(Cl)c2)n1 | -152
Cc1ccc([C@H]2CN(C(=O)C3CCC3)C[C@@H]2N)o1 | 7.95
O=C(O)C1(Cc2cc(-c3ccc(F)cc3)no2)CCOCC1 | -20.8
Cc1nnc2n1CCN(C(=O)c1cn(-c3ccccc3)nn1)C2 | -146
CC(C)CCOCCNC(=O)Nc1cc(C(F)(F)F)c[nH]c1=O | -1.72
CCS(=O)(=O)N1CCC2(CN(c3cccc(C)n3)C2)C1 | 3.5
CCN(CCn1cccn1)C(=O)CN1C(=O)OC[C@@H]1C(C)C | 1.97
Cc1cc(C)n(CC2CCCCN2CCc2ccncc2)n1 (centres undefined) | -7.07
O=C(c1cccc(CO)n1)N1CCOC(c2ccc(Cl)c(Cl)c2)C1 (centres undefined) | -10.4
CC(C)C(=O)N1CC2(CCN(CC(C)(C)C)CC2)C1 | -5.28
O=C(Cc1ccccn1)N1CCC(c2noc(-c3ccncc3)n2)CC1 | -26.8
COCC(=O)N1CCC2(CCC2NC(=O)c2ccn(C)c2)CC1 (centres undefined) | -76.4
Cc1n[nH]cc1CNCc1cccc(OCC(F)(F)F)c1 | 2.75
CN(C)S(=O)(=O)N1CCN(C(=O)OC(C)(C)C)CC12CCCCC2 | 3.36
COCc1noc(C2(c3ccc(F)cc3)CCOCC2)n1 | -25.3
O=c1cc(CNS(=O)(=O)C2CC2)nc2n1CCCNC2 | 7.83
O=C(NCc1ccc(F)cc1)NCC(O)(c1cccs1)C1CC1 (centres undefined) | -1.13

Structure (SMILES) | cytotoxicity at 10 µM [%]
CCOC(=O)N1CCN(CC(=O)Nc2nnc(C)s2)CC1 | 1.31
O=C(Cc1ccc2c(c1)OCC2)Nc1nc(C(F)(F)F)n[nH]1 | 2.98
CN(C)CCOCc1nnc2n1CCN(Cc1cccs1)CC2 | 9.03
Cn1cccc1C(O)CNC(=O)c1ccc(F)c(F)c1 (centres undefined) | -1.29
CCCNC(=O)CCC(=O)N1CCC(c2noc3cc(F)ccc23)CC1 | 2.45
Cc1nccc(C2CCCCN2Cc2cccc(F)c2)n1 (centres undefined) | -11.6
Cc1cc(=O)[nH]c(SC(C)C(=O)N2CCC(c3ncc[nH]3)CC2)n1 (centres undefined) | -16.2
CN(C)C(=O)N1CCc2c(CNc3ncccn3)cncc2C1 | -3.55
O=S1(=O)CCN(CCCc2ccc(Cl)cc2)CC1 | 1.91
Cc1nc(CN2CCC(N(C)Cc3noc(C(C)C)n3)C2)oc1C (centres undefined) | 4.63
O=C(O)c1ccc(COc2cccc(Cl)c2)s1 | 8.96
Cc1noc(OCc2csc(C)n2)n1 | -2.54
CC(C)N(C)Cc1cncc2c1CCN(C1CCOCC1)C2 | 5.88
Oc1ccc(Cl)cc1CNCc1ccccc1C(F)(F)F | 2.67
CC(C)CC(CC(C)C)NC(=O)c1ccn(C)c(=O)c1 | -0.717
O=C(NCCCOC1CCOC1)NC(C1CC1)C1CC1 (centres undefined) | -5.36
OCCCN1CCOC(c2ccc(F)cc2)C1 (centres undefined) | -7.09
Cc1nc(CN2CCCN(C(=O)c3cccnc3O)CC2)cs1 | -8.51
CCS(=O)(=O)N1CCc2ncnc(C)c2CC1 | -0.0192
COc1cc(N2CC[C@@H](OC)[C@@H]2Cc2cnn(C)c2)ncn1 | -0.155
c1cc(CN2CCCC2c2noc(C3CC3)n2)on1 (centres undefined) | -0.628
COCc1cnc2n1CCN(C(=O)C1=CCCCC1)C2C (centres undefined) | -2.93
CCOc1cc(C(=O)n2cccn2)cc(OCC)c1OCC | 2.83

Structure (SMILES) | cytotoxicity at 10 µM [%]
CC(=O)N1CCC(c2cncc(N3CCCC(O)C3)n2)CC1 (centres undefined) | -1.47
O[C@]12CCNC[C@H]1CN(c1nccc3ccccc13)CC2 | 12.3
Cc1cc(C)c2c(N3CCN(Cc4ncccc4C)CC3)ncnc2n1 | 1.92
CN(C)Cc1cn(-c2ccccc2C(=O)NCC2CCCCN2C)cn1 (centres undefined) | -0.94
COc1cc(C)nc(N2CCN(C(=O)COCC(F)(F)F)CC2)n1 | -9.62
Cc1noc(CNc2ccccc2C(=O)N2CCCC(O)C2)n1 (centres undefined) | -3.13
Cc1nc(CNC(=O)C(C)(C)c2ccc(F)cc2)no1 | 6.08
c1cncc(-c2noc(CNc3ncnc4c3CCNCC4)n2)c1 | 3.18
Cc1noc(C(C)N2CCN(c3ncnc4sccc34)CC2)n1 (centres undefined) | 8.38
Cc1ccc(C(CNCc2cccn2C)N2CCOCC2)s1 (centres undefined) | 14.9
Fc1cccc(Cl)c1CN1CCn2c(nnc2C2CC2)C1 | 8.7
CN(Cc1cc(Br)cs1)Cc1nnsc1Cl | -7.38
Cc1cc(CN(C)CC2CC(C3CCCCC3)=NO2)no1 (centres undefined) | 22.4
Cn1ccc(CN2CCC(Cc3ccccc3)CC2)cc1=O | 1.78
CCN(CC)S(=O)(=O)c1ccc(CNc2cc(C)nc(C)n2)cc1 | -5.83
CS(=O)(=O)NC[C@H]1OC[C@@H]2CCN(CCc3ccccc3)C[C@@H]21 | -4.67
Cc1oc(-c2ccco2)nc1CC(=O)N1CCN(CC(C)O)CC1 (centres undefined) | -11.4
Cc1ccc(C)c(OC2CCN(C(=O)NCC(=O)N3CCCC3)CC2)c1 | -5.75
COc1ccc2c(c1)CC(NCc1cccc(CO)c1)CC2 (centres undefined) | -51.8
CCn1c(C2CCNCC2)nn(CCn2ccc(C)n2)c1=O | 2.6
CC(C)Cc1noc(CN2CCCC2c2noc(C3CC3)n2)n1 (centres undefined) | -12.9
O=C(NCc1ccco1)c1ccc(N2CCOCC2)cc1 | 4.31
